A short description of series [1]: folding enthalpy; higher = less favourable; fluorescence melt of hairpins on a sequencing array, two-state fit. The conditions noted are these: sodium 0.088 M. The procedure, abridged: (§1)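 In 50 mM Na-HEPES pH 8.0 containing 25 mM NaCl, hairpins from the library on a sequenced MiSeq flow cell were imaged for Cy3 fluorescence at 2.5 °C steps up to 60 °C, with Cy3 and quencher oligos annealed. After normalisation to pre-quench Cy3 and to control constructs, two-state fits with bootstrapping gave melting temperature and folding enthalpy. Four replicates were combined by inverse-variance weighting, and fitted temperatures were shifted up by 9.35 °C to match UV melts.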

Series [2] is described as follows: melting temperature; fluorescence melt of hairpins on a sequencing array, two-state fit, raised by 9.35 °C to match UV melts. The conditions noted are these: sodium 0.088 M. In short, it runs like this:
as §1

For the sequence GTCCTGGGAAACCAGGGC (.(((((....))))).), in series [1], the folding enthalpy is -35.5 kcal/mol. Further, the Tm in series [2] stood at 56.9 °C.
The corresponding values for GTCCTTCGAAAGAAGAC (((.(((....)))))) are -18.3 kcal/mol and 36.7 °C.
The corresponding values for GTCCTTTCGAAAGAAGAC (((..(((....)))))) are -15.3 kcal/mol and 28.5 °C.
As to GTCGAACCGAAAGGTGAC (((..(((....)))))), the folding enthalpy in series [1] is -18 kcal/mol. In addition, the Tm in series [2] worked out at 42 °C.
The corresponding values for GTCGAAGGAAACTTCGGC (.(((((....))))).) are -43.1 kcal/mol and 51.3 °C.
The corresponding values for GTCGACGAAAGTCCGGAC ((((((....)))..))) are -18.1 kcal/mol and 37 °C.
Consider GTCGACGAAAGTCCTGAC ((((((....)))..))), for which the folding enthalpy in series [1] was -12.9 kcal/mol. The Tm in series [2] is 31.6 °C.
The corresponding values for GTCGACGAAAGTCGGGAC ((((((....)))..))) are -10.5 kcal/mol and 39.1 °C.
For the sequence GTCGACGAAAGTCGTGAC ((((((....)))..))), the folding enthalpy in series [1] is -10 kcal/mol. For the same sequence, the Tm in series [2] was determined as 43.6 °C.
Turning to GTCGAGCGAAAGCTGAC (((.(((....)))))), the folding enthalpy in series [1] was -20 kcal/mol. In series [2], the Tm was 57.7 °C.
The corresponding values for GTCGATCCGAAAGGAGAC (((..(((....)))))) are -22.7 kcal/mol and 40 °C.
The corresponding values for GTCGCAGAAATGCGAC ((((((....)))))) are -38.1 kcal/mol and 69.1 °C.
The corresponding values for GTCGCAGGAAACTGTGAC (((.(((....))).))) are -42.4 kcal/mol and 53.9 °C.
Turning to GTCGCCCGAAAGGGGAC (((.(((....)))))), in series [1], the folding enthalpy was -21.4 kcal/mol. In addition, the Tm in series [2] was determined as 55.2 °C.
The corresponding values for GTCGCCGAAAGGCACGAC ((((((....)))..))) are -15.6 kcal/mol and 48.4 °C.
The corresponding values for GTCGCCGAAAGGCAGGAC ((((((....)))..))) are -13.1 kcal/mol and 50.4 °C.
With GTCGCCGAAAGGCTAGAC ((((((....)))..))), in series [1], the folding enthalpy was -16.8 kcal/mol. Besides, the Tm in series [2] came out at 47.1 °C.
Consider GTCGCCGAAAGGCTGAC ((((((....))).))), for which the folding enthalpy in series [1] was -17.8 kcal/mol. The Tm in series [2] is 57.1 °C.
The corresponding values for GTCGCCGGAAACGACGAC ((((.((....)).)))) are -43.5 kcal/mol and 57.5 °C.
The corresponding values for GTCGCGACGAAAGTCGAC (((..(((....)))))) are -8.29 kcal/mol and 38.2 °C.
The corresponding values for GTCGCGCCGAAAGGCGAC (((..(((....)))))) are -7.69 kcal/mol and 43 °C.
Take GTCGCGCGAAAGCGGAC (((.(((....)))))): in series [1], the folding enthalpy was -15.4 kcal/mol. The Tm in series [2] stood at 56.5 °C.
The corresponding values for GTCGCGGGAAACCACGAC ((((.((....)).)))) are -43.8 kcal/mol and 53.4 °C.
The corresponding values for GTCGCGTCGAAAGACGAC (((..(((....)))))) are -8.6 kcal/mol and 35.5 °C.
The corresponding values for GTCGCTACGAAAGTAGAC (((..(((....)))))) are -14.6 kcal/mol and 33.3 °C.
GTCGGACCGAAAGGTGAC (((..(((....)))))): the folding enthalpy in series [1] was -18 kcal/mol. The Tm in series [2] came to 41.3 °C.
The corresponding values for GTCGGACGAAAGTCAGAC (((.(((....))).))) are -39.9 kcal/mol and 59.3 °C.
The corresponding values for GTCGGAGGAAACTCTGGC (.(.(((....))).).) are -28.2 kcal/mol and 37.2 °C.
The corresponding values for GTCGGCCGAAAGGCGGAC (((.(((....))).))) are -27.5 kcal/mol and 67.8 °C.
With GTCGGCGAAAGCCTTGAC ((((((....)))..))), the folding enthalpy in series [1] was -13 kcal/mol. For the same sequence, in series [2], the Tm was determined as 40.5 °C.
The corresponding values for GTCGGCGGAAACGTCGAC ((((.((....)).)))) are -51.5 kcal/mol and 62 °C.
The corresponding values for GTCGGGCGAAAGCCAGAC (((.(((....))).))) are -30 kcal/mol and 65.2 °C.
The corresponding values for GTCGGGGGAAACCTCGAC ((((.((....)).)))) are -44.2 kcal/mol and 55.5 °C.
Take GTCGGTACGAAAGTAGAC (((..(((....)))))): in series [1], the folding enthalpy is -10.7 kcal/mol. Also, in series [2], the Tm turned out to be 31.9 °C.
The corresponding values for GTCGGTGGAAACACTGAC (((.(((....))).))) are -40.6 kcal/mol and 54.4 °C.
On to GTCGTACGAAAGTATGAC (((.(((....))).))), for which, in series [1], the folding enthalpy is -41.9 kcal/mol. The Tm in series [2] worked out at 54.3 °C.
The corresponding values for GTCGTAGGAAACCACGAC (((((.(....).))))) are -31.8 kcal/mol and 49.1 °C.
